The species entered for test [1] is Canis familiaris. Kind of test: In vitro electrophysiological evaluation in canine cardiac ventricular muscle reported as % change for conduction time(CT) at 0.1-100 uM concentration range; Minimal (<10% decrease or increase inCT). The format is functional, Canis lupus familiaris, Muscle tissue. The method in brief: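 Canine right ventricular/papillary muscle strips in oxygenated Tyrode's, extracellular extra-stimulus conduction-interval method. FRP and CT are read from conduction-interval curves before and during rising concentrations. Compound is a 10 mM aqueous stock diluted into Tyrode's. Each strip is used once as its own control. Readouts are percent change from control at 10 μM, plus the maximum change with its concentration.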

Test [2] is filed under the species Canis familiaris. Briefly: In vitro electrophysiological evaluation in canine cardiac ventricular muscle reported as maximum % change for conduction time(CT) at 0.1-100 uM concentration range; Minimal (<10% decrease or increase inCT). Format: functional, Canis lupus familiaris, Muscle tissue.
For test [3], the species on record is Canis familiaris. Kind of test: In vitro electrophysiological evaluation in canine cardiac Purkinje fibres reported as percent change Vmax at 10 uM at concentration range of 1-100 uM; Minimal (<10% decrease or increase in Vmax). The settings on record: Canis lupus familiaris, Purkinje fiber. The format is functional, organism-based. The method in brief:
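Canine cardiac Purkinje fibers, intracellular recording, paced at a basic cycle length of 1 s. APD95 and Vmax are recorded together across cumulative concentrations. Compound is a 10 mM aqueous stock diluted into Tyrode's solution. Each fiber is used once as its own control. Readouts are percent change from control at 10 μM, and the maximum change with the concentration where it occurred.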

For test [4], the species on record is Canis familiaris. Briefly: In vitro electrophysiological evaluation in canine cardiac occurred is 100 uM. The format is functional. The settings on record: Canis lupus familiaris; Heart.
The species entered for test [5] is Canis familiaris. Kind of test: In vitro electrophysiological evaluation in canine cardiac Purkinje fibres reported as % change for action potential duration at 10 uM at 1-100 uM concentration range. The format is functional, Canis lupus familiaris, Purkinje fiber. The method in brief: (§1)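 Canine cardiac Purkinje fibres, intracellular microelectrode recording, paced at a basic cycle length of 1 s. APD95 and Vmax read simultaneously. Compound: 10 mM stock in deionized water, diluted into Tyrode's solution, tested over the stated concentration range. Each fibre used once as its own control. Result is % change from control, given at 10 µM or as the maximum with its concentration. M = <10% decrease or an increase in Vmax.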

For test [6], the species on record is Canis familiaris. Briefly: In vitro electrophysiological evaluation in canine cardiac Purkinje fibres reported as % change for action potential duration at a concentration of 10 uM. Format: functional, Canis lupus familiaris, Purkinje fiber. In outline: as §1
The species entered for test [7] is Canis familiaris. Kind of test: In vitro electrophysiological activity in canine cardiac occurred is 100 uM. The format is functional, Canis lupus familiaris, Heart.
The species entered for test [8] is Canis familiaris. Briefly: In vitro electrophysiological activity in canine cardiac occurred is 1 uM. Format: functional, Canis lupus familiaris, Heart.
The species named for test [9] is Canis familiaris. Kind of test: In vitro electrophysiological evaluation in canine cardiac ventricular muscle reported as maximum % change for functional refractory period (FRP) at 0.1-100 uM concentration range; concentration at which it occurred is 100 uM. Details: species or system Canis lupus familiaris, Muscle tissue. In outline:
(§2)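 Canine right ventricle and papillary muscle strips in oxygenated Tyrode's solution, fitted with stimulating and recording electrodes. The extra-stimulus conduction-interval method was adapted for in vitro use. FRP and CT were read from a conduction-interval curve before and after various compound concentrations, and expressed as percent change from control. Compounds were taken from 10 mM deionized-water stock into Tyrode's. Each strip was used once as its own control.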

Test [10] is filed under the species Canis familiaris. Briefly: In vitro electrophysiological evaluation in canine cardiac ventricular muscle reported as maximum % change for functional refractory period (FRP) at 0.1-100 uM concentration range; concentration at which it occurred is 1 uM. Details: species or system Canis lupus familiaris, Muscle tissue. In outline: as §2
The species entered for test [11] is Canis familiaris. Kind of test: In vitro electrophysiological evaluation in canine cardiac ventricular muscle reported as maximum % change for functional refractory period (FRP) at 0.1-100 uM concentration range; concentration at which it occurred is 10 uM. Details: species or system Canis lupus familiaris, Muscle tissue. In outline:
as §2

The species named for test [12] is Canis familiaris. Kind of test: In vitro electrophysiological evaluation in canine cardiac ventricular muscle reported as % change for the functional refractory period (FRP) at 10 uM at concentration range of 0.1-100 uM. Set-up: species or system Canis lupus familiaris, Muscle tissue. In outline: as §2
The species entered for test [13] is Canis familiaris. Briefly: In vitro electrophysiological evaluation in canine cardiac ventricular muscle reported as % change for conduction time(CT) at 10 uM at 0.1-100 uM concentration range; Minimal (<10% decrease or increase in CT). The format is functional, Canis lupus familiaris, Muscle tissue.
The species named for test [14] is Canis familiaris. Briefly: In vitro electrophysiological evaluation in canine cardiac ventricular muscle reported as maximum % change for conduction time(CT) at 0.1-100 uM concentration range; Minimal (<10% decrease or increase in CT). Format: functional, Canis lupus familiaris, Muscle tissue. In outline: as §2
Test [15] is filed under the species Canis familiaris. Kind of test: In vitro electrophysiological evaluation in canine cardiac Purkinje fibres reported as percent change Vmax at 10 uM at concentration range of 0.1-100 uM; Minimal (<10% decrease or increase in V max). The format is functional, organism-based. The settings on record: Canis lupus familiaris, Purkinje fiber. In outline: as §1
The species named for test [16] is Canis familiaris. Briefly: In vitro electrophysiological evaluation in canine cardiac Purkinje fibres reported as percent change Vmax at 10 uM at concentration range of 1-100 uM; Minimal (<10% decrease or increase in V max). Format: functional. The settings on record: Canis lupus familiaris, Purkinje fiber. In outline: as §1
Test [17] is filed under the species Canis familiaris. Briefly: (§3) In vitro electrophysiological evaluation in canine cardiac occurred is 100 uM. Format: functional. The settings on record: Canis lupus familiaris; Heart.
The species named for test [18] is Canis familiaris. Briefly: In vitro electrophysiological evaluation in canine cardiac ventricular muscle reported as maximum % change for conduction time(CT) at 0.1-100 uM concentration range; concentration at which it occurred is 100 uM. Format: functional, Canis lupus familiaris, Muscle tissue. In outline: as §2
The species named for test [19] is Canis familiaris. Described as §3. The format is functional. To be noted: Canis lupus familiaris; Heart. The source holds these as a separate data set.
For test [20], the species on record is Canis familiaris. Kind of test: (§4) In vitro electrophysiological activity in canine cardiac occurred is 100 uM. Format: functional, Canis lupus familiaris, Heart.
For test [21], the species on record is Canis familiaris. Described as §4. The format is functional, Canis lupus familiaris, Heart. The source holds these as a separate data set.

SMILES strings stand for the structures. “And” between values parts separate entries of the source, which are not always exact repeats. Equal values may be shown once.

As to `CCN(CC)CCNC(=O)c1ccc(N)cc1.Cl` [PROCAINAMIDE HYDROCHLORIDE], the CT in the test listed under Canis familiaris [1] and in the test listed under Canis familiaris [2] was below 10% in each case. In addition, the Vmax in the test listed under Canis familiaris [3] is below 10%; in the test listed under Canis familiaris [4], -14% and -10% (2×). In addition, the APD95 was -1% and 0% in the test listed under Canis familiaris [5]; -4% in the test listed under Canis familiaris [6]; -8% and 3% in the test filed under Canis familiaris [7]; -7% in the test filed under Canis familiaris [8].

For the molecule `Cl.O=C(CCC1C(=O)C2CCN1CC2)c1ccc(Cl)c([N+](=O)[O-])c1` (stereo not drawn), the FRP in the test listed under Canis familiaris [9] is 44%; in the test filed under Canis familiaris [10] it was 14%; in the test listed under Canis familiaris [11] it was 21%; in the test listed under Canis familiaris [12], 21% and 14% and 26%. Moreover, the CT in the test filed under Canis familiaris [13] was below 10%; in the test filed under Canis familiaris [14], below 10%; in the test listed under Canis familiaris [18], 14% and 21%. Further, the Vmax in the test listed under Canis familiaris [15] is below 10%; in the test listed under Canis familiaris [16], below 10%; in the test filed under Canis familiaris [17], -37% and -42%; in the test filed under Canis familiaris [19], -13%. For the same molecule, the APD95 in the test filed under Canis familiaris [20] is 11%; in the test filed under Canis familiaris [5] it was 1%; in the test filed under Canis familiaris [6], 4% and 3%; in the test filed under Canis familiaris [21], 4% and -11%.

The values are drawn from ChEMBL document CHEMBL1123566, “Synthesis and cardiac electrophysiological activity of 2- and 3-[(substituted phenyl)alkyl]quinuclidines. Structure-activity relationships” (1987).
